Data as given in ChEMBL document CHEMBL4118103, “Synthesis and Bioactivity Investigation of the Individual Components of Cyclic Lipopeptide Antibiotics” (J Med Chem, 2018).
Values after ≈ are worked out from the molar mass of the structure shown. Bridge positions count the residues as written; N and C are the ends. Square brackets hold non-standard residues; d marks the D form. Peptide text beside a SMILES is read from it. * marks the point of attachment. X1 = CC[C@H](C)CCCCC(=O)*; Heptanoyl = CCCCCCC(=O)*; Octanoyl = CCCCCCCC(=O)*; Dab = NCC[C@H](N)C(=O)O

Legend:
[1] = Cytotoxicity against African green monkey Vero cells after 72 hrs by MTT assay; type: cell-based; details: chlorocebus sabaeus, Vero cells
Outline: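 Vero cells seeded at 2x10^3 cells/well, incubated 24 h at 37 °C, 5% CO2, then exposed to compound 72 h; MTT added for 2 h, medium removed, formazan dissolved in DMSO, absorbance read at 570 nm. Viability relative to untreated cells (100%); CC50 as mean ± SD of three independent experiments, each in triplicate.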

[2] = system: Acinetobacter baumannii; assay: Antibacterial activity against Acinetobacter baumannii ATCC 19606 after 18 hrs by agar dilution method; type: functional
Outline: (§1)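 Serial two-fold agar dilution per CLSI; bacteria cultured in Mueller-Hinton broth, inoculum about 10^4 cfu/spot; final concentrations 0.03-128 µg/mL; plates incubated 35 °C for 18 h. MIC = lowest concentration preventing visible growth; representative of at least two independent experiments, a third run when the two disagreed.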

[3] = system: Klebsiella pneumoniae; assay: Antibacterial activity against extended-spectrum beta-lactamase producing Klebsiella pneumoniae 700603 after 18 hrs by agar dilution method; type: functional; outline: as §1
[4] = system: Klebsiella pneumoniae; assay: Antibacterial activity against NDM-1 producing Klebsiella pneumoniae ATCC BAA-2146 after 18 hrs by agar dilution method; type: functional; outline: as §1
[5] = system: Escherichia coli; assay: Antibacterial activity against Escherichia coli ATCC 25922 after 18 hrs by agar dilution method; type: functional; outline: as §1
[6] = system: Pseudomonas aeruginosa; assay: Antibacterial activity against Pseudomonas aeruginosa ATCC 27853 after 18 hrs by agar dilution method; type: functional; outline: as §1
[7] = system: Escherichia coli; assay: Antibacterial activity against extended-spectrum beta-lactamase producing Escherichia coli isolate 14-11 after 18 hrs by agar dilution method; type: functional; outline: as §1
[8] = ATCC 19606 = CIP 70.34 = JCM 6841, 18 h
[9] = Klebsiella pneumoniae, 700603, 18 h

Compound	CC50 at 72 h [1]	MIC [2, 8]	MIC [3, 9]	MIC ([4]; ATCC BAA-2146, 18 h)	MIC ([5]; ATCC 25922, 18 h)	MIC ([6]; ATCC 27853, 18 h)	MIC ([7]; isolate 14-11, 18 h)	MIC ([2]; ATCC 19606 = CIP 70.34 = JCM 6841)	MIC [3]	MIC [4]	MIC [5]	MIC [6]	MIC [7]
CCCCCCCC(=O)N[C@@H](CCN)C(=O)N[C@H](C(=O)N[C@@H](CCN)C(=O)N[C@H]1CCNC(=O)[C@H]([C@@H](C)O)NC(=O)[C@H](CCN)NC(=O)[C@H](CCN)NC(=O)[C@H](CC(C)C)NC(=O)[C@@H](CC(C)C)NC(=O)[C@H](CCN)NC1=O)[C@@H](C)O (Octanoyl-[Dab]T[Dab][Dab][Dab][dL]L[Dab][Dab]T; lactam 4-C)	150 µg/mL (≈ 130 µM)	0.5 µg/mL (≈ 0.433 µM)	1 µg/mL (≈ 0.865 µM)	0.5 µg/mL (≈ 0.433 µM)	0.5 µg/mL (≈ 0.433 µM)	1 µg/mL (≈ 0.865 µM)	0.5 µg/mL (≈ 0.433 µM)	–	–	–	–	–	–
COLISTIN	–	–	–	–	–	–	–	0.5 µg/mL	1 µg/mL	1 µg/mL	1 µg/mL	2 µg/mL	0.5 µg/mL
CC[C@H](C)CCCCC(=O)N[C@@H](CCN)C(=O)N[C@H](C(=O)N[C@H](CO)C(=O)N[C@H]1CCNC(=O)[C@H]([C@@H](C)O)NC(=O)[C@H](CCN)NC(=O)[C@H](CCN)NC(=O)[C@H]([C@@H](C)O)NC(=O)[C@@H](Cc2ccccc2)NC(=O)[C@H](CCN)NC1=O)[C@@H](C)O	160 µg/mL (≈ 136 µM)	0.12 µg/mL (≈ 0.102 µM)	1 µg/mL (≈ 0.849 µM)	0.5 µg/mL (≈ 0.424 µM)	0.25 µg/mL (≈ 0.212 µM)	4 µg/mL (≈ 3.39 µM)	0.5 µg/mL (≈ 0.424 µM)	–	–	–	–	–	–
CCCCCCCC(=O)N[C@@H](CCN)C(=O)N[C@H](C(=O)N[C@@H](CCN)C(=O)N[C@H]1CCNC(=O)[C@H]([C@@H](C)O)NC(=O)[C@H](CCN)NC(=O)[C@H](CCN)NC(=O)[C@H](CC(C)C)NC(=O)[C@@H](Cc2ccccc2)NC(=O)[C@H](CCN)NC1=O)[C@@H](C)O (Octanoyl-[Dab]T[Dab][Dab][Dab][dF]L[Dab][Dab]T; lactam 4-C)	86 µg/mL (≈ 72.3 µM)	0.5 µg/mL (≈ 0.42 µM)	1 µg/mL (≈ 0.841 µM)	1 µg/mL (≈ 0.841 µM)	0.5 µg/mL (≈ 0.42 µM)	1 µg/mL (≈ 0.841 µM)	1 µg/mL (≈ 0.841 µM)	–	–	–	–	–	–
CC[C@H](C)CCCCC(=O)N[C@@H](CCN)C(=O)N[C@H](C(=O)N[C@@H](CCN)C(=O)N[C@H]1CCNC(=O)[C@H]([C@@H](C)O)NC(=O)[C@H](CCN)NC(=O)[C@H](CCN)NC(=O)[C@H](CC(C)C)NC(=O)[C@@H](Cc2ccccc2)NC(=O)[C@H](CCN)NC1=O)[C@@H](C)O (X1-[Dab]T[Dab][Dab][Dab][dF]L[Dab][Dab]T; lactam 4-C)	71 µg/mL (≈ 59 µM)	0.25 µg/mL (≈ 0.208 µM)	2 µg/mL (≈ 1.66 µM)	0.25 µg/mL (≈ 0.208 µM)	1 µg/mL (≈ 0.831 µM)	2 µg/mL (≈ 1.66 µM)	0.5 µg/mL (≈ 0.415 µM)	–	–	–	–	–	–
CC[C@H](C)CCCCC(=O)N[C@@H](CCN)C(=O)N[C@H](C(=O)N[C@H](CO)C(=O)N[C@H]1CCNC(=O)[C@H]([C@@H](C)O)NC(=O)[C@H](CCN)NC(=O)[C@H](CCN)NC(=O)[C@H]([C@@H](C)O)NC(=O)[C@@H](CC(C)C)NC(=O)[C@H](CCN)NC1=O)[C@@H](C)O (X1-[Dab]T[dS][Dab][Dab][dL]T[Dab][Dab]T; lactam 4-C)	189 µg/mL (≈ 165 µM)	0.06 µg/mL (≈ 0.0524 µM)	1 µg/mL (≈ 0.874 µM)	0.5 µg/mL (≈ 0.437 µM)	0.12 µg/mL (≈ 0.105 µM)	2 µg/mL (≈ 1.75 µM)	0.25 µg/mL (≈ 0.218 µM)	–	–	–	–	–	–
CCCCCCC(=O)N[C@@H](CCN)C(=O)N[C@H](C(=O)N[C@@H](CCN)C(=O)N[C@H]1CCNC(=O)[C@H]([C@@H](C)O)NC(=O)[C@H](CCN)NC(=O)[C@H](CCN)NC(=O)[C@H](CC(C)C)NC(=O)[C@@H](CC(C)C)NC(=O)[C@H](CCN)NC1=O)[C@@H](C)O (Heptanoyl-[Dab]T[Dab][Dab][Dab][dL]L[Dab][Dab]T; lactam 4-C)	216 µg/mL (≈ 189 µM)	2 µg/mL (≈ 1.75 µM)	0.5 µg/mL (≈ 0.438 µM)	0.5 µg/mL (≈ 0.438 µM)	1 µg/mL (≈ 0.876 µM)	1 µg/mL (≈ 0.876 µM)	0.5 µg/mL (≈ 0.438 µM)	–	–	–	–	–	–
CC[C@H](C)CCCCC(=O)N[C@@H](CCN)C(=O)N[C@H](C(=O)N[C@@H](CCN)C(=O)N[C@H]1CCNC(=O)[C@H]([C@@H](C)O)NC(=O)[C@H](CCN)NC(=O)[C@H](CCN)NC(=O)[C@H](C(C)C)NC(=O)[C@@H](CC(C)C)NC(=O)[C@H](CCN)NC1=O)[C@@H](C)O (X1-[Dab]T[Dab][Dab][Dab][dL]V[Dab][Dab]T; lactam 4-C)	131 µg/mL (≈ 113 µM)	0.5 µg/mL (≈ 0.433 µM)	1 µg/mL (≈ 0.865 µM)	0.5 µg/mL (≈ 0.433 µM)	0.5 µg/mL (≈ 0.433 µM)	2 µg/mL (≈ 1.73 µM)	0.5 µg/mL (≈ 0.433 µM)	–	–	–	–	–	–
